Experiment [1] deals with T1, Prostaglandin E synthase (Homo sapiens) (UniProt O14684).
T1 sequence (whole entry): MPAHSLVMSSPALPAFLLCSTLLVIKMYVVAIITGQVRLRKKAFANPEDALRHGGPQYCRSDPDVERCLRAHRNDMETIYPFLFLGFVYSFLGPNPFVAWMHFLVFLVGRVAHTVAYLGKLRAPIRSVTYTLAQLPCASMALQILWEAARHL
Description: Inhibition of human recombinant microsomal PGES-1 expressed in freestyle 293-f cells assessed as conversion of PGH2 to PGE2 at 10 uM after 15 mins by enzyme immunoassay. It is filed as cell-based. In short, it runs like this:
(§1)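 Reaction in 0.2 M sodium phosphate pH 7.2 stock with 0.1 M GSH stock. Enzyme and inhibitor preincubated 15 min at room temperature, then started with cold PGH2 (1 μM final) on ice. Stopped after 30 s with SnCl2 in ethanol. PGE2 measured by enzyme immunoassay against an enzyme-free blank.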

Experiment [2] addresses T2, Prostaglandin E synthase (Homo sapiens, UniProt O14684).
T2 sequence (O14684 whole entry): T1 sequence (whole entry)
As to the kind of experiment: Inhibition of human recombinant microsomal PGES-1 expressed in freestyle 293-f cells assessed as conversion of PGH2 to PGE2 after 15 mins by enzyme immunoassay. It counts as cell-based. An outline of the steps: as §1

The target in experiment [3] is T2, Prostaglandin E synthase. As to the kind of experiment: Inhibition of microsomal PGES. In short, it runs like this:
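Compound was preincubated with enzyme for 15 min at room temperature. PGH2 (1 μM final) was added on ice, and the reaction was stopped after 30 s with SnCl2. PGE2 was measured by EIA against an enzyme-free blank.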

For the compound `O=C(O)CSc1nc2sc3c(c2c(=O)n1Cc1ccccc1)CCCCC3`, the inhibition in experiment [1] was 20%.
Same read-out and setting: next, `CCN1C(=O)C2Cc3c([nH]c4ccccc34)C(c3ccc(Cl)cc3)N2C1=O` (centres undefined): 10%; `CC(=O)NC(Cc1ccc(C)cc1)C(=O)NC(Cc1ccc(F)cc1)C(=O)N1CCC(OCc2ccccc2)CC1CCCNC(=N)N` (centres undefined): 31%.
Take `COCCN(c1ccc(/C=C2\S/C(=N\c3ccccc3)N(C(C)C(=O)O)C2=O)cc1)c1ccccc1OC` (centres undefined): the inhibition in experiment [1] was 83%. Further, the IC50 on Prostaglandin E synthase [2] was 3.5 µM.
With `N#CCC(=O)N/N=C(\c1nc2ccc(Cl)cc2nc1O)C(O)c1ccc(Cl)cc1` (centres undefined), in experiment [1], the inhibition amounted to 50%.
The compound `CC1=C(CC(=O)O)c2cc(F)ccc2/C1=C\c1ccc([S+](C)[O-])cc1` (centres undefined) returned an IC50 against Prostaglandin E synthase [3] of 80 µM.
As for `CS(=O)(=O)Nc1ccc([N+](=O)[O-])cc1OC1CCCCC1` [NS-398], on Prostaglandin E synthase [3], the IC50 was found to be 20 µM.
For `CCOC(=O)Cn1c(=O)c2c(nc3n2CCCN3c2ccc(OCC)cc2)n(C)c1=O`, the inhibition in experiment [1] came to 39%.
With `CC1CCc2c(sc3ncnc(SC(C)C(=O)O)c23)C1` (centres undefined), the inhibition in experiment [1] is 16%.
Same read-out and setting: next, `CC1(C)C(c2ccc(Cl)cc2)N(O)C2(CCCCC2=O)N1O` (centres undefined): 43%; `O=[N+]([O-])c1cc2c(c([N+](=O)[O-])c1)Nc1ccccc1N=C2c1ccc(Cl)cc1`: 26%.
The same measure, in the same setting: under `O=[N+]([O-])C(/C=C(\Cl)[N+](=O)[O-])=C(N1CCCCC1)N1CCCCC1` stands 15%.
On the same count and under the same terms, under `Cc1c(C(=O)O)ccc2c1NC(c1ccc(OCC#N)cc1)C1CC=CC21` (centres undefined) stands 39%.

The values are drawn from ChEMBL document CHEMBL1828529, “Novel human mPGES-1 inhibitors identified through structure-based virtual screening” (Bioorg Med Chem, 2011).
